The source made the active and inactive calls.
Legend:
Mus musculus [1] = assay: Antiseptic activity in Balb/c mouse model of Escherichia coli K1 infection-induced sepsis assessed as reduction in serum endotoxin level at 50 mg/kg, ip pretreated for 1 hr followed by Escherichia coli K1 infection measured after 12 hrs by chromogenic assay; type: functional, organism-based
Procedure, shortened: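 BALB/c mice dosed i.p. 1 h before i.p. E. coli K1 (1 × 10^6 CFU per mouse), sera taken at 12 h. Serum diluted 10-fold in endotoxin-free PBS, LAL chromogenic end-point assay; background subtracted, quantified against E. coli endotoxin standard, reported as EU·mL−1.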

Mus musculus [2] = assay: Antiseptic activity in Balb/c mouse model of Escherichia coli K1 infection-induced sepsis assessed as increase in survival rate at 1 mg/kg, ip pretreated for 1 hr followed by Escherichia coli K1 infection measured over 72 hrs relative to control; type: functional
Procedure, shortened: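 BALB/c mice dosed i.p. 1 h before i.p. E. coli K1 strain RS218 (O18:K1:H7) challenge, 1 × 10^7 CFU per mouse, diluted in LB broth; n = 10; survival monitored over 72 h.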

Mus musculus [3] = assay: Antiseptic activity in Balb/c mouse model of Escherichia coli K1 infection-induced sepsis assessed as reduction in bacterial count in kidneys at 50 mg/kg, ip pretreated for 1 hr followed by Escherichia coli K1 infection measured after 12 hrs; type: functional, organism-based
Procedure, shortened: (§1)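 BALB/c mice dosed i.p. 1 h before i.p. E. coli K1 (1 × 10^6 CFU per mouse); killed at 12 h. Lungs and kidneys removed aseptically into 1 mL sterile PBS, homogenised on ice, diluted 1:1000 in PBS, 10 μL plated on LB agar, 24 h at 37 °C, colonies counted.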

Mus musculus [4] = assay: Antiseptic activity in Balb/c mouse model of Escherichia coli K1 infection-induced sepsis assessed as reduction in bacterial count in lungs at 50 mg/kg, ip pretreated for 1 hr followed by Escherichia coli K1 infection measured after 12 hrs; type: functional, organism-based; procedure, shortened: as §1
BMDC = assay: Inhibition of LPS-induced immune response in C57BL/6 mouse BMDC assessed as increase in IL10 secretion at 25 uM pretreated for 30 mins followed by LPS-challenge measured after 6 hrs by ELISA; type: functional, cell-based
Procedure, shortened: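 Bone marrow from 6-week-old female C57BL/6 mice, RBC-lysed, cultured in RPMI-1640/10% FBS with 10 ng·mL−1 rmGM-CSF, 37 °C, 5% CO2; medium refreshed days 3 and 5. DCs pretreated 30 min with compound, then LPS 50 ng·mL−1 for 6 h; supernatant IL-10 by sandwich ELISA; means ± SEM.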

O=c1c(O)c(-c2ccc(O)c(O)c2)oc2cc(O)cc(O)c12
inactive: Activity (Mus musculus [1]) | Activity (Mus musculus [2]) | Activity (Mus musculus [3]) | Activity (Mus musculus [4]) | inhibition (BMDC)

Reference: ChEMBL document CHEMBL4145607, “Tamarixetin Exhibits Anti-inflammatory Activity and Prevents Bacterial Sepsis by Increasing IL-10 Production” (J Nat Prod, 2018)
